Experimental data as given in PMC3227540 (Science translational medicine, 2011).
Read-outs that look alike come from different tables or passages of the source.

Columns and labels:
IMR-32 cells = experiment: Inhibition of WT-TTR cytotoxicity towards IMR-32 neuroblastoma cells; format: cell-based, human; details: fig. S8B
AC16 cells = experiment: Inhibition of V122I TTR cytotoxicity towards AC16 cells; format: cell-based, human; details: TTR and ligands 8 μM
serum TTR = serum TTR (Homo sapiens, UniProt P02766); experiment: Stabilization of human serum TTR against acid-mediated denaturation; format: biochemical; details: 50 μM compound, acid treatment 72 hours
TTR [1] = target: T1, TTR (Homo sapiens, UniProt P02766); experiment: Surface plasmon resonance; format: binding; details: SPR
human wild type TTR = human wild type TTR (Homo sapiens, UniProt P02766); experiment: Isothermal titration calorimetry; details: two-site binding model; for Kd: ITC
TTR [2] = target: T1, TTR; experiment: Acid-mediated TTR amyloidogenesis; format: biochemical; details: kinetic aggregation assay over 5 days, TTR 3.6 μM, ligand 3.0 μM
TTR [3] = target: T1, TTR; experiment: Fluorescence polarization; details: competitive displacement of probe 1, apparent binding constant
Summary of the method: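 Competitive displacement of the fluorescent probe from the TTR thyroxine-binding pocket under physiological conditions. The test compound is titrated from 0.01 to 50 μM, and fluorescence polarization is read at excitation 485 nm and emission 525 nm. The dose-dependent drop in polarization is fitted to give the apparent binding constant, Kapp. Run in triplicate; SD reported.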

COX-1 = COX-1 (Homo sapiens, UniProt P23219); experiment: COX-1 enzymatic inhibition; format: biochemical; details: read-out: COX-1 inhibition
COX-1, sequence (P23219 24-599): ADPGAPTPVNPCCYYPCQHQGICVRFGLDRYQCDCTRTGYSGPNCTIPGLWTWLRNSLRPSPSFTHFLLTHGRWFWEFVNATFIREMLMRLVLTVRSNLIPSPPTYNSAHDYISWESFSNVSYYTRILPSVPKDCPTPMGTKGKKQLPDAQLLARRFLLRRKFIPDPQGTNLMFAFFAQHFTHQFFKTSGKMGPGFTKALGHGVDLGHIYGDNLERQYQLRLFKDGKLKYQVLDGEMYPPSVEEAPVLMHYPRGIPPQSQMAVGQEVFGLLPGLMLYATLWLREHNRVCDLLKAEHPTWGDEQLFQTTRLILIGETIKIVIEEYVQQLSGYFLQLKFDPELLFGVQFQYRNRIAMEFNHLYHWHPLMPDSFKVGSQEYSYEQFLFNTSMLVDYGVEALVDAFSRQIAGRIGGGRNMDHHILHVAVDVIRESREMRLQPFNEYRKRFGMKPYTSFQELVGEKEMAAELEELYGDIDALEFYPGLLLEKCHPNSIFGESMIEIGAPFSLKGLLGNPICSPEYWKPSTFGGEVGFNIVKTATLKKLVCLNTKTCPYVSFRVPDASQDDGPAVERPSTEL

O=[N+]([O-])c1cc(O)c(O)c([N+](=O)[O-])c1 [3,5-dinitrocatechol]
Performance against WT-TTR toxicity in IMR-32 cells (in words) (IMR-32 cells): performed poorly | Rescue of AC16 cell viability from V122I TTR proteotoxicity (in words) (AC16 cells): performed poorly | % tetramer at 72 hrs (of tetramer present at 0 hours) (serum TTR): 37.6%

O=C(c1cc(O)c(O)c([N+](=O)[O-])c1)c1ccccc1F [Ro 41-0960]
koff, fold faster than ligand 7 (TTR [1]): ~ 5 x | Kd (human wild type TTR; read-out: Kd1, first site): 15 nM | Kd (human wild type TTR; read-out: Kd2, second site): 2000 nM | ITC binding affinity (in words) (human wild type TTR): low nanomolar affinity | Fibril formation at substoichiometric ligand (in words) (TTR [2]): dramatically slowed fibril formation | Rescue of AC16 cell viability from V122I TTR proteotoxicity (in words) (AC16 cells): completely rescued

O=C(O)Cc1ccccc1Nc1c(Cl)cccc1Cl [diclofenac]
fold lower target residence time than ligand 7 (TTR [1]): ~40 x | Kapp (TTR [3]): 4.66 µM

O=C(O)c1cccnc1Nc1cccc(C(F)(F)F)c1 [niflumic acid]
fold lower target residence time than ligand 7 (TTR [1]): ~ 20 x | Performance against WT-TTR toxicity in IMR-32 cells (in words) (IMR-32 cells): performed poorly | inhibition at 10 µM (COX-1): 94% | Rescue of AC16 cell viability from V122I TTR proteotoxicity (in words) (AC16 cells): performed poorly | % tetramer at 72 hrs (of tetramer present at 0 hours) (serum TTR): 11.5%
